Our source for the Activity and GI50 values is ChEMBL document CHEMBL1155784, “Aromatic 2-chloroethyl urea derivatives and bioisosteres. Part 2: Cytocidal activity and effects on the nuclear translocation of thioredoxin-1, and the cell cycle progression” (2008).

Activity calls are given as the source filed them. No cut-off for these calls is given here.

Experiment [1] has as its system M21. The experiment can be described thus: Inhibition of nuclear translocation of thioredoxin 1 in human M21 cells at 25 uM after 18 hrs by immunocytochemistry. It is filed as functional, cell-based. The procedure, abridged:
(§1)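 M21 cells seeded on fibronectin-coated coverslips, held 18 h at 37 °C, then treated with compounds (5–50 µM; reference agents 0.1–40 µM) or 0.1% DMSO. Fixed in 3.7% formaldehyde, permeabilized with 0.1% saponin, and blocked in 3% BSA. Stained 1 h at 37 °C with anti-thioredoxin-1 monoclonal (1/200), then with Alexa-488 anti-mouse IgG plus DAPI for nuclei.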

The test system of experiment [2] is M21. The experiment can be described thus: Inhibition of nuclear translocation of thioredoxin 1 in human M21 cells at 10 uM after 18 hrs by immunocytochemistry. It is filed as functional, cell-based. The procedure, abridged:
as §1

The test system of experiment [3] is M21. Nature of the experiment: Inhibition of nuclear translocation of thioredoxin 1 in human M21 cells at 50 uM after 18 hrs by immunocytochemistry. The experiment is classed as functional, cell-based. The procedure, abridged:
as §1

Experiment [4] deals with MCF7. The experiment can be described thus: Cell cycle arrest in human MCF7 cells assessed as G2/M phase accumulation at 2 times GI50 after 24 hrs by flow cytometry. It is filed as functional. Background: In flow cytometry, cells or beads pass a laser one at a time.
Experiment [5] has as its system MCF7. The experiment can be described thus: Cell cycle arrest in human MCF7 cells assessed as S phase accumulation at 2 times GI50 after 24 hrs by flow cytometry. It is filed as functional.
Experiment [6] relates to MCF7. Nature of the experiment: Cell cycle arrest in human MCF7 cells assessed as […] phase accumulation at 2 times GI50 after 24 hrs by flow cytometry. The experiment is classed as functional.
The test system of experiment [7] is M21. Nature of the experiment: Inhibition of nuclear translocation of thioredoxin 1 in human M21 cells at 0.1 uM after 18 hrs by immunocytochemistry. The experiment is classed as functional, cell-based. Put shortly:
as §1

In experiment [8] the test system is HT-29. Nature of the experiment: Growth inhibition of human HT29 cells after 48 hrs by sulforhodamine B assay. It is filed as functional. The following applies: HT-29, 48 h. The procedure, abridged:
(§2)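 NCI-style sulforhodamine B assay. HT-29 (5×10³), M21 or MCF-7 (3.5×10³) cells were grown 24 h, then given DMSO-solubilized drug at 100 to 0.7 µM final (DMSO <0.5%) for 48 h. Fixed in cold 10% TCA, stained with 0.1% SRB, read at 585 nm after subtracting a day-0 plate. Inhibition is relative to DMSO controls; GI50 from at least triplicate runs.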
On the technique in general: The SRB assay estimates cell density from bound dye.

Experiment [9] relates to M21. The experiment can be described thus: Growth inhibition of human M21 cells after 48 hrs by sulforhodamine B assay. The following applies: M21, 48 h. It is filed as functional. Put shortly:
as §2

Experiment [10] deals with MCF7. The experiment can be described thus: Growth inhibition of human MCF7 cells after 48 hrs by sulforhodamine B assay. The experiment is classed as functional. The following applies: MCF7, 48 h. Put shortly: as §2

For the molecule `Cc1ccc(NC(=O)NCCCl)cc1C`, the outcome in experiment [1] and in [2] was inactive.
With `O=C(NCCCl)Nc1ccc2ccccc2c1`, the outcome in experiment [3] and in experiment [2] was Active.
Consider `Cc1ccc(NC2=NCCO2)cc1C`, for which the result in experiment [2] was Active.
Consider `O=C(NCCCl)Nc1ccc(OC2CCCCC2)cc1`, for which the outcome in experiment [3] was Active. The Activity in experiment [4] came to 14%; in [5] it was 29%; in [6], 57%.
Regarding `CC[C@]1(O)C[C@@H]2CN(CCc3c([nH]c4ccccc34)[C@@](C(=O)OC)(c3cc4c(cc3OC)N(C)[C@H]3[C@@](O)(C(=O)OC)[C@H](OC(C)=O)[C@]5(CC)C=CCN6CC[C@]43[C@@H]65)C2)C1`, the result in [7] was inactive.
For the molecule `O=C(NCCCl)Nc1ccc(Oc2ccccc2)cc1`, the result in experiment [1] and in [2] was inactive.
As to `O=C(NCCCl)Nc1cccc(OCc2ccccc2)c1`, the outcome in experiment [3] and in experiment [2] was inactive. Moreover, the GI50 in experiment [8] amounted to 2900 nM; in experiment [9], 6.5 µM; in [10], 10 µM.
For `COc1cc2c(c(OC)c1OC)-c1ccc(OC)c(=O)cc1[C@@H](NC(C)=O)CC2` [COLCHICINE], the outcome in experiment [7] was inactive. Further, the Activity in experiment [4] worked out at 62%; in experiment [5] it was 19%; in experiment [6], 19%.
As to `CC(=O)O[C@H]1C(=O)[C@@]2(C)[C@H]([C@H](OC(=O)c3ccccc3)[C@]3(O)C[C@H](OC(=O)[C@H](O)[C@@H](NC(=O)c4ccccc4)c4ccccc4)C(C)=C1C3(C)C)[C@]1(OC(C)=O)CO[C@@H]1C[C@@H]2O`, the outcome in experiment [7] was inactive.
Turning to `O=C(NCCCl)Nc1ccc(I)cc1`, the result in [3] and in experiment [2] was Active. Further, the Activity in experiment [4] is 42%; in experiment [5], 33%; in experiment [6], 25%.
For `O=C(NCCCl)Nc1ccc(C2CCCCC2)cc1`, in [3], the result was Active. Besides, the values for the Activity in experiment [4], in [5] and in experiment [6] were 16%, 13% and 71%, respectively.
In the case of `CC(C)(C)c1ccc(NC(=O)NCCCl)cc1`, the result in [3] and in experiment [2] was inactive. For the same molecule, the Activity is recorded as 58% in experiment [4], 24% in [5] and 17% in experiment [6].

A word on the GI50: it is the concentration giving 50% growth inhibition. A low value points to greater sensitivity of the cells.
